ChEMBL document CHEMBL1153279, “Antioxidant and antiradical activities of resorcinarene tetranitroxides” (Bioorg Med Chem Lett, 2009)

Assays:
[1] = system: Radical scavenging activity; assay: Antioxidant activity assessed as [drug]/[DPPH]causing 50% DPPH radical scavenging activity after 5 mins; type: functional
How it was run: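 DPPH reacted with scavenger at 25 °C in 1.5 mL EtOH plus 0.5 mL 0.2 M acetate buffer (pH 5.5). DPPH started at 50–100 µM and test scavengers at 0.5–25 µM. Percent DPPH scavenging was read after 5 min and plotted against the [scavenger]/[DPPH] ratio. ECR50 is the ratio giving 50% scavenging.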

[2] = Antiradical activity against 2,2'-azobis-amidinopropane-induced linoleic acid peroxidation assessed as ratio of total oxyradical scavenging capacity to Trolox C; type: physicochemical
How it was run: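 Linoleic acid (0.63 mM) was autoxidized by 1 mM ABAP in 0.05 M phosphate buffer (pH 7.4) with 0.02% Lubrol, in air at 37 °C. Conjugated-diene formation was followed at 234 nm. Inhibitor was added once autoxidation ran at constant rate. Efficiency is expressed relative to Trolox C, with stoichiometric factors taken from lag-time ratios and Trolox n set at 2.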

Row | Compound | Activity [1] | Ratio [2]
1 | Oc1cccc(O)c1 [RESORCINOL] | 0.29 | 1.7
2 | CC1(C)CC(O)CC(C)(C)N1[O] [TEMPOL] | 64 | 0.4
